Experiments:
[1] = target: T1, Aldo-keto reductase family 1 member B1 (Rattus norvegicus, UniProt P07943); test: Inhibition of Wistar rat lens aldose reductase 2
Summary of the method: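 Lens ALR2 partially purified from male Wistar rats (8–9 weeks). Reaction: 4.67 mM D,L-glyceraldehyde, 0.11 mM NADPH, 0.067 M phosphate pH 6.2; started with substrate, NADPH loss at 340 nm read 4 min after 1 min lag at 30 °C. Blank lacks substrate and includes inhibitor. IC50 from semilog curves, ≥4 concentrations giving 25–75% inhibition.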

[2] = target: T1, Aldo-keto reductase family 1 member B1; test: Inhibition of Wistar rat lens aldose reductase 2 using D,L-glyceraldehyde as substrate
Summary of the method: (§1)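 Kinetic mode of rat lens ALR2 inhibition from double-reciprocal plots of initial velocity, with D,L-glyceraldehyde or NADPH concentration varied, with or without inhibitor (e.g. 20 µM); NADPH consumption read at 340 nm. Kinetic parameters given as mean ± SD of at least three experiments.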

[3] = Inhibition of Wistar rat kidney aldose reductase 1
Summary of the method: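 ALR1 partially purified from male Wistar rat kidney by ammonium sulfate fractionation and DEAE treatment. NADPH consumption followed at 340 nm with 20 mM D-glucuronate and 0.12 mM NADPH in 0.1 M phosphate pH 7.2 at 37 °C; inhibitor also in blank. IC50 from linear part of semilog curves, ≥4 concentrations spanning 25–75% inhibition.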

[4] = Lipophilicity in 1-octanol/phosphate buffer at pH 7.4 assessed as distribution ratio by shake flask method; assay type: physicochemical; conditions: octanol/water
Summary of the method: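 Shake-flask method at room temperature with mutually saturated phases: compound 100 µM final in 0.1 M phosphate buffer pH 7.4 containing 0.15 M KCl, shaken with 1-octanol for 3 h. Phases separated by 1 h centrifugation; both measured by UV spectrophotometry. D is organic/aqueous total concentration; mean ± SD of ≥3 experiments.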

[5] = Dissociation constant, acidic pKa of compound; assay type: physicochemical
Summary of the method: (§2)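 Potentiometric titration with glass/saturated calomel electrodes: compound about 2 mM in water, acidified with 0.1 M HCl to pH about 1.8, titrated with 0.1 M NaOH at 22 °C ± 1 °C, ionic strength held at 0.1 M with KCl.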

[6] = Dissociation constant, basic pKa of compound; assay type: physicochemical; summary of the method: as §2
[7] = target: T1, Aldo-keto reductase family 1 member B1; test: Inhibition of Wistar rat lens aldose reductase 2 using NADPH as substrate; summary of the method: as §1
[8] = Antioxidant activity assessed as inhibition of AAPH-induced peroxidation of DOPC liposome after 80 mins by thiocyanate method; assay type: functional
Summary of the method: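 DOPC unilamellar liposomes (0.8 mM final) in 20 mM phosphate buffer pH 7.4 with AAPH initiator (10 mM final) and varying test concentrations at 50 °C. Aliquots extracted with ice-cold CHCl3/MeOH (2:1) containing BHT; lipid hydroperoxides measured by thiocyanate method, absorbance at 500 nm. IC50 taken at 80 min.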

IC50 [1] [µM] | Ki [2] [µM] | IC50 [3] [µM] | D [4] | pKa [5] | pKa [6] | Ki [7] [µM] | IC50 [8] [µM] | SMILES
18.2 | 17.9 | 328 | 0.35 | 4.34 | 8.65 | 11 |  | O=C([O-])Cc1ccc2[nH]c3c(c2c1)CN(Cc1ccccc1)CC3.[K+]
16.7 | 17.7 | 603 | 0.51 |  |  | 10.5 |  | O=C([O-])Cc1ccc2[nH]c3c(c2c1)CN(CCc1ccccc1)CC3.[K+]
54 |  | 3080 | 0.13 |  |  |  |  | CN1CCc2[nH]c3ccc(CC(=O)[O-])cc3c2C1.[K+]
266 |  | > 3000 | 0.2 |  |  |  | 75.6 | O=C([O-])Cc1ccc2c(c1)[C@@H]1CN(Cc3ccccc3)CC[C@@H]1N2.[Na+] (racemic)

More lines, now with the values behind:

SMILES | IC50 [1] [µM] | Ki [2] [µM] | IC50 [3] [µM] | D [4] | pKa [5] | pKa [6] | Ki [7] [µM] | IC50 [8] [µM]
Cc1ccc2[nH]c3c(c2c1)CN(C)CC3 [DEHYDROSTOBADINE] | > 1000 |  |  | 6 |  |  |  | 72.7
O=C(O)Cc1nn(Cc2nc3cc(C(F)(F)F)ccc3s2)c(=O)c2ccccc12 [ZOPOLRESTAT] | 0.005 |  |  |  |  |  |  | 
CN1CC[C@@H]2Nc3ccc(CC(=O)[O-])cc3[C@@H]2C1.[K+] (racemic) | 381 |  |  | < 0.1 |  |  |  | 
Cc1c(C)c2c(c(C)c1O)CCC(C)(C(=O)O)O2 (stereo not given) [TROLOX] |  |  |  |  |  |  |  | 93.5
CCCC(CCC)C(=O)O [VALPROIC ACID] |  |  | 56.1 |  |  |  |  | 
Cc1ccc2c(c1)[C@H]1CN(C)CC[C@H]1N2 [STOBADINE] | > 1000 |  |  | 2.5 |  |  |  | 25.3

Source: ChEMBL document CHEMBL1157200, “Carboxymethylated pyridoindole antioxidants as aldose reductase inhibitors: Synthesis, activity, partitioning, and molecular modeling” (Bioorg Med Chem, 2008)
